# A selection: hits, their analogues and other compounds. The true share with any hit is near 0.92%.
# FN deposit inh: fibronectin deposition inhibition | AH1F fibroblasts, Alexa488-fibronectin deposition fluorescence, overnight | inhibition, % at 12.6 µM | hit rate 0.086% among 350,000 | AID 743247;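 active = mean inhibition across replicates of 30% or more, regardless of how many single replicates reach that level; inconclusive = mean under 30% yet at least half of replicates reach 30%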;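 also: positive control wells lacked labelled fibronectin entirely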
#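 Material: AH1F fibroblast monolayer depositing Alexa488-labelled fibronectin into matrix / Amount: 10000 AH1F cells per well / Signal: fluorescence 485/525 nm / Medium: DMEM, 2% serum / Compound: single dose, pinned / Incubation: 1 h cell adhesion before compound, then overnight fibronectin incubation / Reagent: Alexa488-FN, 24 nM final / Read-out: inhibition of fibronectin deposition signal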
# RAD54 inh: inhibitors of human RAD54 branch migration; RAD54 Holliday junction branch migration, FAM/BHQ fluorescence; inhibition, % at 10.4 µM; hit rate 0.14% among 360,000; AID 602329;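 active = mean normalized replicate activity at least 40 and at least half of replicates scoring 40 or more; inconclusive = only one of the two criteria met; inactive = mean below 40 and under half of replicates reaching 40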;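 also: 0% = median of neutral control wells and 100% = median of positive control wells; inhibitors cause a drop in the FAM fluorescence signal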
# Glyco luc inh: blocks N-linked glycosylation in D54 reporter cells; D54 ERlucT glycosylation luciferase reporter, 24 h; percent of 100 nM tunicamycin response; reporter increase, % at 12.5 µM; hit rate 0.23% among 360,000; AID 588692;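 active = mean luciferase reporter signal, scaled so untreated is 0 and the glycosylation-blocking control 100, at or above a set limit in every replicate; inconclusive = mean reaches the limit but not every replicate does; inactive = mean below the limit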;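 also: luciferase carries N-glycosylation sites so blocking glycosylation raises the light; 0% = median of neutral control wells and 100% = median of 100 nM tunicamycin wells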
# MLL AF4-AF9 inh: MLL-AF4/AF9 protein interaction inhibition | P42568 | AlphaScreen, biotin-AF4 peptide binding to FLAG-AF9 | inhibition, % at 10 µM | hit rate 0.47% among 350,000 | AID 651704;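 active = every replicate reaching a set inhibition limit, whatever the replicate mean, cut at about 25% in these data; inconclusive = mean inhibition reaches that limit but some replicates miss it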;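 also: 0% = plate neutral control median and 100% = total signal loss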
# Target sequence (P42568 whole entry, looked up): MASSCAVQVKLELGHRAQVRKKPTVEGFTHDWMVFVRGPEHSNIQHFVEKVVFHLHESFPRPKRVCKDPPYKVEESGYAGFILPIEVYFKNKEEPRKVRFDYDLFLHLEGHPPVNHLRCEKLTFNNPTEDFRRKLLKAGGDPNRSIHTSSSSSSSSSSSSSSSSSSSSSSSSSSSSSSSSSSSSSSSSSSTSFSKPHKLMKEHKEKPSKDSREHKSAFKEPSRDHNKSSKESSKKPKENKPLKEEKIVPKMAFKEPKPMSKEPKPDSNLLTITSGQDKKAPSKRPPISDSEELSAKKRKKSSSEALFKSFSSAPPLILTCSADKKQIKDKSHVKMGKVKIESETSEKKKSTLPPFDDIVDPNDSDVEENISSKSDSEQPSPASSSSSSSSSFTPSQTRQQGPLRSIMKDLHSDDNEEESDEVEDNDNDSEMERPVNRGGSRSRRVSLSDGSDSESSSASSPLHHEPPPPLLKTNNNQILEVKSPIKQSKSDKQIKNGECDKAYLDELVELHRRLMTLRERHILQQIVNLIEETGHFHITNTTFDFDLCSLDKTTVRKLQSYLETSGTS
# RAD52 inh: inhibitors of human RAD52 DNA annealing; P43351; inhibition, % at 18.7 µM; AID 651710; hit rate 0.46% among 360,000; recombinant RAD52 DNA annealing, FRET fluorescence;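 active = every replicate showing at least 50% inhibition; inconclusive = mean inhibition at least 50% but not in every replicate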
# DNA binding: binds DNA, flagging false Rad54 inhibitor hits | shares compounds with RAD54 inh | Acridine orange-DNA displacement, fluorescence polarization, 20 min | AC50, µM (top dose mostly 35 µM), for the others: at the highest dose activity change, negative = DNA binding | hit rate 8% among 460 | AID 651673;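 active = signal drop giving an AC50 within twice the top valid tested concentration of each sample, actives reach about 35 µM in these data; inactive = activity opposite to expected, plus the rest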;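 also: polarization loss reports compound binding to salmon sperm DNA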
# * hit, by the source's call; i = inactive; ? = inconclusive; . = no result shown.
SMILES,FN deposit inh,RAD54 inh,Glyco luc inh,MLL AF4-AF9 inh,RAD52 inh,DNA binding
COc1ccc(Nc2c3c(nc4ccc(C)cc24)CCC3)cc1,-4,54*,1,12,41,-2%
CN1CCN(CC(=O)n2c3c(c4ccccc42)CCCC3)CC1,.,.,-3,.,.,.
Cc1ccc2c(c1)[C@@H]1CN(C)CC[C@@H]1N2S(=O)(=O)c1ccc([N+](=O)[O-])cc1,.,-5,1,9,4,.
CCOC(=O)c1c(C)n(C)c2ccc(OCC(O)CN3CCN(C)CC3)cc12 (centres undefined),-2,?,2,7,1,-14%
Cc1ccc(S(=O)(=O)N(C)C[C@@H]2Oc3ccc(NC(=O)Cc4ccccc4)cc3C(=O)N([C@@H](C)CO)C[C@H]2C)cc1,.,-20,.,0,8,.
c1ccn(CCc2ccncc2)c1,-1,4,1,0,-19,.
CCN(CC)CCn1c2ccccc2c2nc3ccc([N+](=O)[O-])cc3cc21,-5,?,70*,3,-28,-12%
CCN(CC)CCCNc1nc2cc(OC)c(OC)cc2c2nc(-c3cccnc3)nn12,9,115*,11,.,.,-8%
C[C@H]1CN(C)C(=O)Cc2cc(N)ccc2O[C@@H]1CN(C)S(C)(=O)=O,-5,.,.,.,.,.
C[C@@H]1CN([C@@H](C)CO)C(=O)c2cccc(NC(=O)c3cnccn3)c2O[C@H]1CN(C)S(=O)(=O)c1ccc(Cl)cc1,-8,.,.,.,.,.
Cc1ccc2oc(=O)c3cc(C(=O)NCCCN4CCN(C)CC4)sc3c2c1,0,62*,6,2,6,-24%
CCOC(=O)c1cnc2c(CC)cccc2c1NCCCN1CCOCC1,2,?,2,0,32,10%
C[C@H](CO)N1C[C@H](C)[C@H](CN(C)Cc2ccc3c(c2)OCO3)Oc2ccc(NC(=O)Nc3ccc4c(c3)OCO4)cc2CC1=O,.,9,.,2,-1,.
Cn1c(C(=O)NCCN2CCCCCC2)cc2c(=O)n(C)c3ccccc3c21,2,56*,3,-1,38,-6%
C[C@@H]1CCCCO[C@@H](CN(C)C(=O)NC2CCCCC2)[C@@H](C)CN([C@@H](C)CO)C(=O)c2cc(NS(=O)(=O)c3cn(C)cn3)ccc2O1,.,.,.,-2,-5,.
COC(=O)c1c(NC(=O)c2ccc([N+](=O)[O-])o2)sc2c1CCN(C(C)C)C2,1,68*,5,-7,-12,9%
COc1ccc(-c2ccc(C3[C@H]4CNC[C@@H]3N4C(=O)Nc3ccc4c(c3)OCO4)cc2)cc1 (some centres undefined),5,.,.,20,47,.
O=C(Nc1ccc(NC(=O)c2ccc(Cl)cc2Cl)cc1)c1ccc2c(c1)OCO2,-2,-1,-2,-8,2,.
CCN1CCN(C(=S)Nc2ccc3nc(N4CCN(CC)CC4)cc(C)c3c2)CC1,.,62*,-8,.,.,1%
CN(C)CCOc1nc(-c2ccccc2)nc2c1oc1ccccc12,.,81*,114*,.,.,i
COc1ccc2c3c(n(C)c2c1)[C@H](CO)N(Cc1ccccc1)CC31CCN(C(=O)C2CC2)CC1,.,.,.,2,-102,.
C=CCc1ccccc1OCC(O)CN1CCN(CCN2C(=O)c3cccc4cccc(c34)C2=O)CC1 (centres undefined),-7,99*,23,?,24,0%
CCCCN(CC)CCCNC(=O)c1cc2c(=O)n(C)c3ccccc3c2n1C,-3,61*,22,3,40,-13%
Cc1ncc([N+](=O)[O-])n1CC(=O)Nc1ccccc1F,2,5,2,-2,0,.
C[C@H]1COCn2nncc2CCCC(=O)N1,2,.,.,.,.,.
SMILES,FN deposit inh,RAD54 inh,Glyco luc inh,MLL AF4-AF9 inh,RAD52 inh,DNA binding
C[C@@H]1CCCCO[C@@H](CN(C)C)[C@H](C)CN([C@H](C)CO)C(=O)c2cc(NC(=O)Nc3ccccc3)ccc2O1,.,10,.,1,1,.
C[C@@H]1CN([C@@H](C)CO)C(=O)Cc2cc(NS(=O)(=O)c3ccccc3)ccc2O[C@@H]1CN(C)CC1CC1,.,8,.,-1,-2,.
CCOc1ccc(NC(=O)c2cc(S(=O)(=O)N3CCOCC3)cs2)cc1,.,-10,-2,-3,-2,.
CCC(OCC(O)CN1CCN(CCN2C(=O)c3cccc4cccc(c34)C2=O)CC1)c1ccccc1 (centres undefined),3,.,14,.,.,.
COc1cc2nc(N(C)C)nc(N)c2cc1OC,.,94*,48*,.,.,i
CN1CCN(c2ncnc3c2[nH]c2ccc(F)cc23)CC1,.,76*,0,.,.,-3%
C[C@H](CO)N1C[C@H](C)[C@H](CN(C)S(=O)(=O)c2ccccc2F)Oc2cc(C#Cc3cccc(F)c3)ccc2S1(=O)=O,6,5,.,-2,-2,.
COc1ccc(NC(=O)Nc2ccc3c(c2)C(=O)N([C@@H](C)CO)C[C@@H](C)[C@H](CN(C)C(=O)Nc2ccc(OC)cc2)O3)cc1,.,0,.,0,-1,.
O=c1[nH]c2cc([N+](=O)[O-])cc(Cl)c2c2ccccc12,8,-2,1,-1,-2,.
C/C(=N\NC(=O)c1cc(-c2ccc(Br)s2)[nH]n1)c1ccncc1,21,7,-2,-1,-18,.
CCN(CC)CCNC(=O)c1cc2cc3ccc(OC)cc3nc2o1,3,50*,10,2,19,-24%
CO[C@H]1CN(C)C(=O)c2cc(NS(=O)(=O)c3ccc(Cl)cc3)ccc2OC[C@H](C)N(C)C[C@H]1C,7,5,.,2,-8,.
CCCC(c1nnnn1Cc1ccc(OC)cc1)N1CCN(c2ccccc2)CC1 (centres undefined),.,?,4,.,.,-10%
COCCCNC(=O)c1cc2cc3cc(OC)ccc3nc2o1,5,9,1,-3,-6,.
O=C(Nc1cccc(Br)c1)c1cc(S(=O)(=O)N2CCOCC2)cs1,4,52*,2,1,-2,5%
CCCCN(C)CCNC(=O)c1cc2cc3ccc(OC)cc3nc2o1,1,53*,4,1,7,-20%
CCN(CC)CCSc1nnc2c3cc(C)ccc3n(Cc3ccccc3)c2n1,-2,?,-6,6,35,2%
O=C(c1ccccc1)N1CC[C@H]2[C@H](CO)Nc3ccc(C#Cc4cccnc4)cc3[C@H]21,11,0,.,-2,-35,.
NNC(=O)c1oc2nc(-c3cccs3)cc(-c3ccco3)c2c1N,2,?,51*,0,-10,-3%
COc1ccccc1Nc1nc(NCC2CCCO2)c2ccccc2n1 (centres undefined),-2,67*,-3,6,-2,-10%
COc1cccc(-c2nc(N3CCN(Cc4ccccc4)CC3)c3ccccc3n2)c1O,3,64*,-1,1,-13,-1%
CCN(CC)CCCNC(=O)C1CCN(c2ncnc3c2sc2cccc(F)c23)CC1,-10,53*,3,3,42,-1%
CC1CCCCC1NC(=O)C1Cc2ccccc2CN1S(C)(=O)=O (centres undefined),.,?,2,.,.,-10%
O=c1c2ccccc2oc2cc(NCCCN3CCOCC3)ccc12,6,66*,-5,-5,29,-16%
O=C(Nc1nnc(COc2ccc(F)cc2)s1)c1ccco1,-3,?,-1,-3,-20,-6%

# Assay outcomes (PubChem BioAssay)
